Common to all, as to assay type: functional, Rattus norvegicus, Hippocampus
The nature of experiment [1]: Evaluation for reversing the inhibitory effects of Fumonisin B1(FB1) on accelerated axonal growth of hippocampal neurons. In short, it runs like this: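 E18 Wistar rat hippocampal neurons, trypsin-dissociated and plated at low density on poly-L-lysine cover slips over a glial monolayer in serum-free N2 MEM. At 48 h: bFGF 1 ng/mL plus FB1 10 μM (Hepes stock) with or without analogue 5 μM (ethanol, ≤1% final). At 51 h, fixed in glutaraldehyde and axonal branch points/cell counted by phase contrast. Values normalized to 48 h; mean ± SEM of three cultures, 50 cells per cover slip, two cover slips per treatment; p values reported.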

Experiment [2] can be described thus: Inability to reverse inhibitory effect of D-threo-1-phenyl-2-decanoylamino-3-morpholino-1-propanol(PDMP) on accelerated axonal growth of hippocampal neurons, number of axonal branch points/ cell at 51 hour (P value). In outline: (§1)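 Rat (E18 Wistar) hippocampal neurons cultured at low density over glia in serum-free N2 MEM. Treated at 48 h with bFGF 1 ng/mL, PDMP 50 μM final (Hepes stock) and with or without analogue 5 μM from ethanol (≤1% final). Axonal branch points/cell counted by phase contrast after glutaraldehyde fixation at 51 h and normalized to 48 h. Mean ± SEM of three cultures, 50 cells × two cover slips; p values vs bFGF or bFGF+PDMP.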

A short description of experiment [3]: Inability to reverse inhibitory effect of D-threo-1-phenyl-2-decanoylamino-3-morpholino-1-propanol(PDMP) on accelerated axonal growth of hippocampal neurons (P value). In short, it runs like this: as §1

“And” between values parts separate entries of the source, which are not always exact repeats. Identical values can stand only once.

Regarding `CCCCCCC/C=C/[C@@H](F)[C@H](CO)NC(=O)CCCCC`, the No. of axonal points in experiment [1] is 1.39; in experiment [2], 1.12.

`CCCCCCC/C=C/[C@H](F)[C@H](CO)NC(=O)CCCCC`: the No. of axonal points in experiment [1] was determined as 1.29; in experiment [2], 1.16.

As to `CCCCCC(=O)N[C@@H](CO)[C@H](O)/C=C/c1ccc(C)cc1`, the No. of axonal points in experiment [1] was found to be 1.46.

For the compound `CCCCCc1ccc(/C=C/[C@@H](O)[C@H](CO)NC(C)=O)cc1`, the No. of axonal points in experiment [1] worked out at 1.67.

As for `CCCCCC(=O)N[C@@H](CO)[C@H](O)/C=C/c1ccc(F)cc1`, in experiment [1], the No. of axonal points turned out to be 1.5.

As to `CCCCCCCCCCCCC/C=C/[C@@H](O)[C@H](CO)NC(=O)CCCCCNc1ccc([N+](=O)[O-])c2nonc12`, the “No. of axonal points” value was <1.66 and 1.46 in experiment [1]; 0.86 and 1.08 in experiment [2].

As for `CCCCCCCCCCCCC/C=C/[C@H](O)[C@H](CO)NC(=O)CCCCCNc1ccc([N+](=O)[O-])c2nonc12`, the “No. of axonal points” value in experiment [1] is <1.01 and <1.06; in experiment [2], 1.06; in experiment [3], 0.94.

For `CCCCCC(=O)N[C@@H](CO)[C@H](O)/C=C/c1ccc(OC)cc1`, in experiment [1], the No. of axonal points is 1.35.

As for `CCCCCC(=O)N[C@@H](CO)[C@H](O)/C=C/c1cccs1`, the No. of axonal points turned out to be 1.38 in experiment [1] and 1.04 in experiment [2].

On to `CCCCCc1ccc(/C=C/[C@@H](O)[C@H](CO)NC(=O)CCC)cc1`, for which the No. of axonal points in experiment [1] amounted to 1.83.

On to `CCCCCC(=O)N[C@@H](CO)[C@H](O)/C=C/c1ccc(CCCCC)cc1`, for which the No. of axonal points in experiment [1] is 1.54.

For `CCCCCCC/C=C/[C@@H](O)[C@H](CO)NC(=O)CCCCC`, the No. of axonal points in experiment [1] came out at 1.43.

Turning to `CCCCCCC/C=C/[C@H](O)[C@H](CO)NC(=O)CCCCC`, in experiment [1], the No. of axonal points is 1.11.

Turning to `CCCCCC(=O)N[C@@H](CO)[C@H](O)/C=C/c1ccccc1`, the figures for the No. of axonal points in experiment [1] and in experiment [2] were 2.09 and 0.92, respectively.

Source of the values: ChEMBL document CHEMBL1133505, “Synthesis and biological evaluation of ceramide analogues with substituted aromatic rings or an allylic fluoride in the sphingoid moiety” (2000).
